Measured values collected from several papers.
Protocols differ between the studies behind these lines. pIC50: −log10 of the molar value.
Effect on: DPPH scavenging

O=[N+]([O-])c1ccccc1/C=N/N=C/c1ccccc1[N+](=O)[O-]  pIC50: 2.53
O=C1O[C@H]([C@@H](O)CO)C(O)=C1O  pIC50 (absorbance; 30 min): 4.91
Clc1ccc(/C=N/N=C/c2ccc(Cl)cc2)cc1  pIC50: < 2.52
CCN(CC)c1ccc(/C=N/c2ccccc2Br)c(O)c1  pIC50: 4.39
Cc1c(C)c2c(c(C)c1O)CCC(C)(C(=O)O)O2 (stereo not shown)  pIC50: 3.66
Oc1cc(O)c2c(c1)O[C@H](c1ccc(O)c(O)c1)[C@@H](O)C2  pIC50: 4.51
Fc1ccccc1/C=N/N=C/c1ccccc1F  pIC50: 2.55
CCN(CC)c1ccc(/C=N/c2ccccc2F)c(O)c1  pIC50: 4.42
O=C1O[C@H]([C@@H](O)CO)C(O)=C1O  pIC50: 3.46
Cc1cc(C(C)(C)C)c(O)c(C(C)(C)C)c1  IC50 (absorbance; 30 min): 69 µg/mL
